These compounds were tested against Synaptic vesicle glycoprotein 2A (Rattus norvegicus, UniProt Q02563) (assay: In vitro inhibitory activity against [3H](2S)-2-[4-(3-azidophenyl)-2-oxopyrrolidin-1-yl]butanamide binding to levetiracetam binding site).
In short: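 Rat cerebral cortex membranes (male Sprague-Dawley, 200–250 g), homogenised in Tris-HCl/sucrose at 4 °C, washed, preincubated 15 min at 37 °C. Binding: 4 °C for 120 min in 50 mmol/L Tris-HCl pH 7.4 with 2 mmol/L MgCl2, 1–2 × 10^-9 mol/L tritiated azidophenyl radioligand, rising test concentrations. Nonspecific binding with 10^-3 mol/L levetiracetam. Rapid filtration, scintillation counting. pIC50 is the mean of two independent determinations.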

Chain of Synaptic vesicle glycoprotein 2A (Q02563 whole entry): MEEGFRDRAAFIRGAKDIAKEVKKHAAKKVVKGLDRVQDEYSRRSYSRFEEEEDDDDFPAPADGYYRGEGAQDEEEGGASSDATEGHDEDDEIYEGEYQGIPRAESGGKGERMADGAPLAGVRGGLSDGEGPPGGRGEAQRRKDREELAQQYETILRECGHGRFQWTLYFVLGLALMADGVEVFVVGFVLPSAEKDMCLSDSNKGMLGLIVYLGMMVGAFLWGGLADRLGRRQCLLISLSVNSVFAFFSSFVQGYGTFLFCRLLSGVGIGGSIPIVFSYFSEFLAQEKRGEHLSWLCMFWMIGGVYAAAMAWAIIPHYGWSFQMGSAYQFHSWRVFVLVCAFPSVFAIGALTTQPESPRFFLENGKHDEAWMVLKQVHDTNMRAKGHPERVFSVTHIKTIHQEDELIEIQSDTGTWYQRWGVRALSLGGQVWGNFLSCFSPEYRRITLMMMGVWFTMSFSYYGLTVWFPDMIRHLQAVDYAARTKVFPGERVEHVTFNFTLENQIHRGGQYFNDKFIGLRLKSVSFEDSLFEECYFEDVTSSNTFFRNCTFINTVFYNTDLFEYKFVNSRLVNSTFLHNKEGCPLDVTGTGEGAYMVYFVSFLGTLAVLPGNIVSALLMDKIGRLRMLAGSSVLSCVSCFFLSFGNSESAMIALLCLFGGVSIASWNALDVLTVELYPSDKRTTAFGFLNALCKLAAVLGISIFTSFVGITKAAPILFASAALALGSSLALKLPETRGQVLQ

Question: How did the IC50 turn out when CCC[C@@H](C(N)=O)N1CCCC1=O was run?
Answer: Its IC50 is 5010 nM.

Question: With CC[C@@H](C(N)=O)N1C[C@H](C)CC1=O as the compound, how does the IC50 read?
Answer: Its IC50 is 1250 nM.

Question: With CCC[C@@H]1CC(=O)N([C@@H](CC)C(N)=O)C1 [UCB-34714] as the compound, how does the IC50 read?
Answer: Its IC50 is 100 nM.

Question: CC(C)C(C(N)=O)N1CCCC1=O (stereo unspecified) was tested. Which IC50 did it give?
Answer: The IC50 was 19900 nM.

Question: With CCCCC1CC(=O)N(C(CC)C(N)=O)C1 (stereo unspecified) as the compound, how does the IC50 read?
Answer: Its IC50 is 398 nM.

Question: With CC[C@@H](C(N)=O)N1C[C@H](CN=[N+]=[N-])CC1=O as the compound, how does the IC50 read?
Answer: The IC50 was 79.4 nM.

Question: Which IC50 does the source give for CC[C@@H](C(N)=O)N1CCCC1=O [UCB-22059] here?
Answer: Its IC50 is 794 nM.

Question: How did the IC50 turn out when CCCCCCCCN(C(=O)Cc1ccc(Cl)cc1)C(CC)C(N)=O (stereo unspecified) was run?
Answer: The IC50 was 1990 nM.

Question: For CCC[C@H](C(N)=O)N1CCCC1=O, which IC50 is on record?
Answer: The IC50 was 999000 nM.

Question: How did the IC50 turn out when CC[C@@H](C(N)=O)N1C[C@H](CO[N+](=O)[O-])CC1=O was run?
Answer: The IC50 was 100 nM.

Question: For CCC(C(N)=O)N1CC(COC)CC1=O (stereo unspecified), which IC50 is on record?
Answer: The IC50 was 1580 nM.

Question: With CCCCCN(C(=O)CC)C(CC)C(N)=O (stereo unspecified) as the compound, how does the IC50 read?
Answer: The IC50 was 1990 nM.

Question: With CC[C@H](C(N)=O)N1CCCC1=O [Levitiracetam] as the compound, how does the IC50 read?
Answer: Its IC50 is < 999000 nM.

Question: CC[C@@H](C(=O)NC)N1CCCC1=O was tested. Which IC50 did it give?
Answer: The IC50 was 12500 nM.

Question: For CCC(C(N)=O)N1C(=O)CCC1(C)C (stereo unspecified), which IC50 is on record?
Answer: The IC50 was 63000 nM.

Question: For CCC[C@H]1CC(=O)N([C@@H](CC)C(N)=O)C1, which IC50 is on record?
Answer: The IC50 was 251 nM.

Question: For CC[C@@H](C(N)=O)N1C[C@H](CCl)CC1=O, which IC50 is on record?
Answer: Its IC50 is 199 nM.

Question: For CCCCCC1CC(=O)N(C(CC)C(N)=O)C1 (stereo unspecified), which IC50 is on record?
Answer: The IC50 was 1250 nM.

Question: Which IC50 does the source give for CCC(C(N)=O)N1CC(Cc2ccccc2)CC1=O (stereo unspecified) here?
Answer: The IC50 was 2510 nM.

Question: CCC1CC(=O)N([C@@H](CC)C(N)=O)C1 (stereo partly specified) was tested. Which IC50 did it give?
Answer: Its IC50 is 1250 nM.

Question: With CCCCCCCCN(C(=O)CC)C(CC)C(N)=O (stereo unspecified) as the compound, how does the IC50 read?
Answer: Its IC50 is 3980 nM.

Question: For CC[C@@H](C(N)=O)N1C[C@H](CBr)CC1=O, which IC50 is on record?
Answer: Its IC50 is 251 nM.

Question: How did the IC50 turn out when CC[C@@H](C(N)=O)N1CC(CC(C)(C)C)CC1=O (stereo partly specified) was run?
Answer: Its IC50 is 794 nM.

Question: How did the IC50 turn out when CC[C@@H](C(N)=O)N1C[C@H](CI)CC1=O was run?
Answer: The IC50 was 158 nM.

Question: CC[C@@H](C(=O)NO)N1CCCC1=O was tested. Which IC50 did it give?
Answer: Its IC50 is 1990 nM.

Question: Which IC50 does the source give for CCCCCCCN(C(=O)Cc1ccc(OC)cc1)C(CC)C(N)=O (stereo unspecified) here?
Answer: The IC50 was 2510 nM.

Question: CC[C@@H](C(N)=O)N1CC(CC2CC2)CC1=O (stereo partly specified) was tested. Which IC50 did it give?
Answer: The IC50 was 125 nM.

Question: With CCCCN(C(=O)CC)[C@@H](CC)C(N)=O as the compound, how does the IC50 read?
Answer: The IC50 was 9990 nM.

Question: Which IC50 does the source give for CC[C@@H](C(N)=O)N1CCC(C)C1=O (stereo partly specified) here?
Answer: Its IC50 is 19900 nM.

Question: CCC(C(=O)N(C)O)N1CCCC1=O (stereo unspecified) was tested. Which IC50 did it give?
Answer: The IC50 was 19900 nM.

Question: How did the IC50 turn out when NC(=O)CN1CCCC1=O [2-(2-oxopyrrolidin-1-yl)acetamide] was run?
Answer: Its IC50 is 39800 nM.

Question: Which IC50 does the source give for CC[C@@H](C(N)=O)N1CC(NC(=O)OC)CC1=O (stereo partly specified) here?
Answer: The IC50 was 1580 nM.

Question: Which IC50 does the source give for CC[C@@H](C(=N)N)N1CCCC1=O here?
Answer: Its IC50 is 12500 nM.

Question: With C[C@@H](C(N)=O)N1CCCC1=O as the compound, how does the IC50 read?
Answer: Its IC50 is 3160 nM.

Question: How did the IC50 turn out when CC[C@@H](C(N)=O)N1C(=O)CCC1C (stereo partly specified) was run?
Answer: Its IC50 is 2510 nM.

Question: For CC[C@@H](C(N)=O)N1C[C@H](CF)CC1=O, which IC50 is on record?
Answer: Its IC50 is 1250 nM.

Question: CC[C@@H](C(N)=O)N1C[C@H](CSC)CC1=O was tested. Which IC50 did it give?
Answer: Its IC50 is 125 nM.

Question: CCCC1(C)CC(=O)N([C@@H](CC)C(N)=O)C1 (stereo partly specified) was tested. Which IC50 did it give?
Answer: Its IC50 is 398 nM.

Question: CCC(C(N)=O)N1CC(C(C)C)CC1=O (stereo unspecified) was tested. Which IC50 did it give?
Answer: The IC50 was 3980 nM.

Question: CCC(C(=O)NN)N1CCCC1=O (stereo unspecified) was tested. Which IC50 did it give?
Answer: Its IC50 is 6300 nM.

Question: CC[C@@H](C(N)=O)N(C)C(C)=O was tested. Which IC50 did it give?
Answer: The IC50 was 15800 nM.
